Data published in ChEMBL document CHEMBL1130202, “Biologically active heteroarotinoids exhibiting anticancer activity and decreased toxicity” (J Med Chem, 1997).
Activity calls are given as the source filed them. The rule behind the calls is not given here.

Key:
Mus musculus [1] = assay: Effect of compound on right testicle to body weight ratios in mice at 0.05 mg/kg/day dose on day 25; dead on day 65; type: functional, organism-based
Mus musculus [2] = assay: Enlarged spleen in Enlarged spleen in Gross pathological observations with hypervitaminosis A in mice at 0.2 mg/kg/day dose with gross observations/total number of animals in group; 0/16; type: functional, organism-based
Mus musculus [3] = assay: Enlarged spleen in Gross pathological observations with hypervitaminosis A in mice at 0.4 mg/kg/day dose with gross observations/total number of animals in group; 0/16; type: functional, organism-based
Mus musculus [4] = assay: Effect of compound on adrenal to body weight ratios in mice at 0.05 mg/kg/day dose; measured on day 25
Mus musculus [5] = assay: Effect of compound on Spleen to body weight ratios in mice at 0.4 mg/kg/day dose on day 65; dead by day 65; type: functional, organism-based
In short: (§1)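 Male B6D2F1 mice dosed daily by gavage with compound in corn oil; vehicle 1 (corn oil) controls run to termination on day 65. Low, mid 1, mid 2 and high dose groups, with dosage increases partway through the study. Organ-to-body weight ratios (×1000) taken at necropsy on day 65, reported as mean ± SD for 4 to 8 animals and as % difference from vehicle.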

Mus musculus [6] = assay: Alopecia observed at 0.05 mg/kg/day dose in mice with hypervitaminosis; 8/8; type: functional, organism-based
Mus musculus [7] = assay: Calculated 30-day maximally tolerated dose based on 10% weight loss in mice at 0.05 mg/kg/day; type: functional
Mus musculus [8] = assay: Alopecia observed at 0.01 mg/kg/day dose in mice with hypervitaminosis; 6/8; type: functional, organism-based
Mus musculus [9] = assay: Total dose of 10% weight loss in mice at 0.01 mg/kg/day; type: functional
Mus musculus [10] = assay: Calculated 30-day maximally tolerated dose based on 10% weight loss in mice at 0.01 mg/kg/day; type: functional
Mus musculus [11] = assay: Total dose of 10% weight loss in mice at 0.05 mg/kg/day; type: functional
Mus musculus [12] = assay: Enlarged lymph in gross pathological observations with hypervitaminosis A in mice at 0.8 mg/kg/day dose with gross observations/total number of animals in group; 8/16; type: functional, organism-based
Mus musculus [13] = assay: Effect of compound on thymus to body weight ratios in mice at 0.4 mg/kg/day dose; all the animals died by day 65; type: functional, organism-based
In short: (§2)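 Male B6D2F1 mice were dosed daily by gavage in corn oil, with TTNPB given at 0.1–0.8 or 0.01/0.05 mg/kg/day. Thymus-to-body weight ratio (×1000) was taken at necropsy on day 65 against vehicle 1, or on day 25 for the 0.01/0.05 groups against vehicle 2. Mean ± SD of 4–8 animals, reported as % difference from vehicle.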

Mus musculus [14] = assay: Effect of compound on Spleen to body weight ratios in mice at 0.8 mg/kg/day dose on day 65; dead by day 65; type: functional, organism-based; in short: as §1
Mus musculus [15] = assay: Effect of compound on Spleen to body weight ratios in mice at 0.1 mg/kg/day dose on day 65; dead by day 65; type: functional, organism-based; in short: as §1
Mus musculus [16] = assay: Fracture incidents in mouse at 0.4 mg/kg/day; 3/12
Mus musculus [17] = assay: Approximate day to determine 10% weight loss in mice at 0.05 mg/kg/day; type: functional
In short: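 Male B6D2F1 mice dosed daily by gavage in corn oil; body weights followed to termination (day 65, or day 25 for TTNPB 0.01/0.05 mg/kg/day groups) and compared with the matching vehicle group. Value is approximate day of onset of 10% body weight reduction versus vehicle.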

Mus musculus [18] = assay: Fracture incidents in mouse at 0.2 mg/kg/day; 3/8
Mus musculus [19] = assay: Effect of compound on adrenal to body weight ratios in mice at 0.1 mg/kg/day dose; all the animals died by day 65; type: functional, organism-based
Mus musculus [20] = assay: Effect of compound on right testicle to body weight ratios in mice at 0.1 mg/kg/day dose; all the animals died by day 65; type: functional, organism-based
Mus musculus [21] = assay: Effect of compound on right testicle to body weight ratios in mice at 0.05 mg/kg/day dose; all the animals died by day 65; type: functional, organism-based
[22] = Mortality rate in mice at 0.8 mg/kg/day; range (7-8); type: ADME, organism-based; details: mouse, in vivo
In short: (§3)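 Male B6D2F1 mice given compound daily by gavage in corn oil at the stated dose levels, with corn oil vehicle controls. Deaths counted as animals found dead or sacrificed moribund, with day(s) of death recorded. Heteroarotinoid groups ran to day 65 and low-dose reference groups to day 25.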

Mus musculus [23] = assay: Enlarged lymph in gross pathological observations with hypervitaminosis A at 0.1 mg/kg/day dose with gross observations/total number of animals in group'' 16/16; type: functional, organism-based
Mus musculus [24] = organism: Mus musculus; assay: Skin scaling in mice at mid dose 1 with Hypervitaminosis; 1/16; type: functional, organism-based
Mus musculus [25] = organism: Mus musculus; assay: Avoiding pressure on limbs in mice at high dose with Hypervitaminosis; 0/16; type: functional, organism-based; details: Limb
Mus musculus [26] = organism: Mus musculus; assay: Alopecia in mice observed at high dose with Hypervitaminosis; 1/16; type: functional, organism-based
Mus musculus [27] = organism: Mus musculus; assay: Fracture incidence in mouse at mid dose 2; 0/8
Mus musculus [28] = organism: Mus musculus; assay: Fracture incidence in mouse at high dose; 2/8
Mus musculus [29] = organism: Mus musculus; assay: Enlarged lymph in gross pathological observations in mice with hypervitaminosis A at mid dose 2 with gross observations/total number of mice in group; 2/16; type: functional, organism-based
Mus musculus [30] = organism: Mus musculus; assay: Avoiding pressure on limbs in mice at mid dose 1 with Hypervitaminosis 0/16; type: functional, organism-based; details: Limb
Mus musculus [31] = organism: Mus musculus; assay: Mortality rate in mice in high dose; type: functional; in short: as §3
Mus musculus [32] = organism: Mus musculus; assay: Skin scaling in mice at mid dose 1 with Hypervitaminosis; 0/16; type: functional, organism-based
Mus musculus [33] = organism: Mus musculus; assay: Avoiding pressure on limbs in mice at high dose with Hypervitaminosis; 4/16; type: functional, organism-based; details: Limb
Mus musculus [34] = organism: Mus musculus; assay: Alopecia in mice observed at low dose with Hypervitaminosis; 0/16; type: functional, organism-based
Mus musculus [35] = organism: Mus musculus; assay: Effect of compound on Spleen to body weight ratios in mice at high dose on day 65; all the animals died by day 65; type: functional, organism-based; in short: as §1
Mus musculus [36] = organism: Mus musculus; assay: Effect of compound on serum Alkaline phosphatase levels in mice at low dose on day 36; type: functional
In short: (§4)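 Male B6D2F1 mice dosed daily by oral gavage in corn oil at low, mid 1, mid 2 or high dose. Blood sampled on set days (8, 29, 36, 65) for clinical chemistry, serum alkaline phosphatase and triglycerides. Group mean ± SD reported as % relative to vehicle 1; significance p < 0.05 versus corn oil vehicle.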

Mus musculus [37] = organism: Mus musculus; assay: Effect of compound on thymus to body weight ratios in mice at high dose on day 65; all the animals died by day 65; type: functional, organism-based; in short: as §2
Mus musculus [38] = organism: Mus musculus; assay: Effect of compound on serum Alkaline phosphatase levels in mice at mid dose 2 on day 29; type: functional; in short: as §4
Mus musculus [39] = organism: Mus musculus; assay: Enlarged lymph in gross pathological observations in mice with hypervitaminosis A at mid dose 2 with gross observations/total number of mice in group; 8/16; type: functional, organism-based
Mus musculus [40] = organism: Mus musculus; assay: Effect of compound on white blood cells levels in mice at mid dose 1 on day 65; type: functional
In short: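 Male B6D2F1 mice were gavaged daily with compound in corn oil at low, mid 1, mid 2 or high dose. Serum triglycerides and circulating white blood cells were measured on the stated day (8, 29, 36, 65). Values are group mean ± SD expressed as % relative to corn-oil vehicle, with significance at p ≤ 0.05.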

C/C(=C\c1ccc(C(=O)O)cc1)c1ccc2c(c1)C(C)(C)CCC2(C)C
Activity (Mus musculus [1]): Toxic
Activity (Mus musculus [2]): inactive
Activity (Mus musculus [3]): inactive
Activity (Mus musculus [4]): Toxic
Activity (Mus musculus [5]): Toxic
Activity (Mus musculus [6]): Active
Max tolerated dose (Mus musculus [7]): 1 µg/kg
Activity (Mus musculus [8]): Active
Dose (Mus musculus [9]): >250 µg/kg
Max tolerated dose (Mus musculus [10]): >8 µg/kg
Dose (Mus musculus [11]): 400 µg/kg
Activity (Mus musculus [12]): Weak activity
Activity (Mus musculus [13]): Toxic
Activity (Mus musculus [14]): Toxic
Activity (Mus musculus [15]): Toxic
Activity (Mus musculus [16]): Weak activity
Activity (Mus musculus [17]): 8
Activity (Mus musculus [18]): Weak activity
Activity (Mus musculus [19]): Toxic
Activity (Mus musculus [20]): Toxic
Activity (Mus musculus [21]): Toxic
Mortality [22]: 16 day of death
Activity (Mus musculus [23]): Active

CC(/C=C/C=C(\C)c1ccc2c(c1)C(C)(C)CCS2)=C\C(=O)O
Activity (Mus musculus [24]): inactive
Activity (Mus musculus [25]): inactive
Activity (Mus musculus [26]): inactive
Activity (Mus musculus [27]): inactive
Activity (Mus musculus [28]): Weak activity
Activity (Mus musculus [29]): inactive

CC(/C=C/C=C(\C)c1ccc2c(c1)C(C)(C)CCO2)=C\C(=O)O
Activity (Mus musculus [30]): inactive
Mortality (Mus musculus [31]): 0 day of death
Activity (Mus musculus [32]): inactive
Activity (Mus musculus [33]): Weak activity
Activity (Mus musculus [34]): inactive

C/C(=C\c1ccc(C(=O)O)cc1)c1ccc2c(c1)C(C)(C)CCO2
Activity (Mus musculus [35]): Toxic
Activity (Mus musculus [36]): 77.4
Activity (Mus musculus [37]): Toxic
Activity (Mus musculus [38]): 106.3
Activity (Mus musculus [39]): Weak activity
Activity (Mus musculus [40]): 5.46
